Holding throughout (format): functional
For experiment [1], the species on record is Mus musculus. As to the kind of experiment: Effect of test compound on the potentiation of apomorphine-induced gnawing (AG) in aggregated mice. In a few lines:
(§1)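 Male albino CF-1 mice, 18-22 g. Compounds were dissolved or suspended in 0.25% aqueous methylcellulose and given intraperitoneally to groups of four or six mice per dose, at multiple dose levels. ED50 was calculated by the Spearman-Karber method.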

The species entered for experiment [2] is Mus musculus. Put plainly: Effect on the antagonism of pentylenetetrazole-induced clonic convulsions (P).
Experiment [3] is filed under the species Mus musculus. As to the kind of experiment: Effect on the prolongation of hypoxic survival time (HS). In outline: as §1
Experiment [4] is filed under the species Mus musculus. Put plainly: Effect on the antagonism of bicuculline-induced tonic-extensor convulsions (B). In a few lines:
as §1

The species named for experiment [5] is Mus musculus. Put plainly: Effect on the potentiation of gamma-butyrolactone-induced sleep (gamma-B). In a few lines: as §1
For experiment [6], the species on record is Mus musculus. As to the kind of experiment: Effect on the antagonism of oxotremorine-induced hypothermia (OX). In a few lines:
as §1

For experiment [7], the species on record is Mus musculus. As to the kind of experiment: Effect on the potentiation of yohimbine-induced toxicity (Y) in aggregated mice. In a few lines:
as §1

Experiment [8] is filed under the species Mus musculus. Put plainly: Effect on the antagonism of nicotine-induced tonic-extensor convulsions (TE) in mice. In a few lines: as §1
Experiment [9] is filed under the species Mus musculus. Put plainly: Effect on the antagonism of nicotine-induced death (D). In outline:
as §1

For the compound `CN1CCN(CCCn2nc3n(c2=O)-c2ccc(Cl)cc2C(c2ccccc2Cl)=NC3)CC1`, the ED50 in experiment [1] is greater than 25 mg/kg; in [2], 3.7 mg/kg; in experiment [3], greater than 30 mg/kg; in [4] (Mus musculus, read-out: ED50) it was greater than 25 mg/kg; in experiment [5], 3.7 mg/kg; in [6], 25 mg/kg. Moreover, the ED50 is 25 mg/kg in experiment [7]; 0.4 mg/kg in experiment [8] (Mus musculus, read-out: ED50); 0.5 mg/kg in experiment [9] (Mus musculus, read-out: ED50).

`O=c1n(CCCN2CCN(CCO)CC2)nc2n1-c1ccc(Cl)cc1C(c1ccccc1Cl)=NC2`: the ED50 was greater than 30 mg/kg in [1]; 6.3 mg/kg in experiment [2]; 20 mg/kg in experiment [3]; 12.5 mg/kg in experiment [4] (Mus musculus, read-out: ED50); 2 mg/kg in experiment [5]; greater than 25 mg/kg in experiment [6]. Moreover, the ED50 was greater than 25 mg/kg in experiment [7]; 0.5 mg/kg in experiment [8] (Mus musculus, read-out: ED50); 0.56 mg/kg in [9] (Mus musculus, read-out: ED50).

With `CN(C)CCCn1nc2n(c1=O)-c1ccc(Cl)cc1C(c1ccccc1)=NC2`, the ED50 is greater than 50 mg/kg in experiment [1]; 32 mg/kg in [2]; greater than 50 mg/kg in experiment [3]; 40 mg/kg in experiment [4] (Mus musculus, read-out: ED50); 10 mg/kg in [5]; greater than 50 mg/kg in [6]. The ED50 is greater than 50 mg/kg in experiment [7]; 3.6 mg/kg in [8] (Mus musculus, read-out: ED50); 3.6 mg/kg in [9] (Mus musculus, read-out: ED50).

Consider `CNCCCn1nc2n(c1=O)-c1ccc(Cl)cc1C(c1ccccc1Cl)=NC2`, for which the ED50 in experiment [1] is greater than 50 mg/kg; in experiment [2], 14.9 mg/kg; in experiment [3] it was 9 mg/kg; in experiment [4] (Mus musculus, read-out: ED50), greater than 50 mg/kg; in experiment [5] it was 25 mg/kg; in [6], greater than 50 mg/kg. For the same compound, the ED50 in [7] was greater than 50 mg/kg; in experiment [8] (Mus musculus, read-out: ED50), 1.4 mg/kg; in experiment [9] (Mus musculus, read-out: ED50) it was 1.4 mg/kg.

`Cn1nc2n(c1=O)-c1ccc(Cl)cc1C(c1ccccc1)=NC2`: the ED50 in [1] is greater than 50 mg/kg; in experiment [2] it was 2.5 mg/kg; in experiment [4] it was 2 mg/kg; in experiment [4] (Mus musculus, read-out: ED50), 3 mg/kg; in [6] it was greater than 50 mg/kg; in experiment [7], greater than 50 mg/kg. Besides, the ED50 in [8] is 1 mg/kg; in experiment [8] (Mus musculus, read-out: ED50) it was 0.63 mg/kg; in [9] it was 1.1 mg/kg; in experiment [9] (Mus musculus, read-out: ED50), 0.63 mg/kg.

For the compound `CCN(CC)CCn1nc2n(c1=O)-c1ccc(Cl)cc1C(c1ccccc1)=NC2`, the ED50 in [1] is greater than 50 mg/kg; in experiment [2] it was 4 mg/kg; in experiment [3], greater than 50 mg/kg; in experiment [4] (Mus musculus, read-out: ED50), 10 mg/kg; in experiment [5], 1 mg/kg; in [6] it was greater than 50 mg/kg. Moreover, the ED50 in experiment [7] is greater than 50 mg/kg; in experiment [8] (Mus musculus, read-out: ED50), 1.3 mg/kg; in [9] (Mus musculus, read-out: ED50) it was 1.3 mg/kg.

In the case of `O=c1n(CCCN2CCN(c3ccccc3)CC2)nc2n1-c1ccc(Cl)cc1C(c1ccccc1Cl)=NC2`, the ED50 was greater than 50 mg/kg in [1]; greater than 50 mg/kg in [2]; greater than 50 mg/kg in experiment [3]; greater than 50 mg/kg in [4] (Mus musculus, read-out: ED50); greater than 50 mg/kg in [5]; greater than 50 mg/kg in experiment [6]. For the same compound, the ED50 was greater than 50 mg/kg in experiment [7]; 40 mg/kg in [8] (Mus musculus, read-out: ED50); 40 mg/kg in experiment [9] (Mus musculus, read-out: ED50).

In the case of `CCN(CC)CCCn1nc2n(c1=O)-c1ccc(Cl)cc1C(c1ccccc1Cl)=NC2`, the ED50 in experiment [1] was greater than 50 mg/kg; in experiment [2], 8.8 mg/kg; in experiment [3] it was 10 mg/kg; in [4] (Mus musculus, read-out: ED50) it was greater than 50 mg/kg; in experiment [5] it was 5.3 mg/kg; in experiment [6], greater than 25 mg/kg. The ED50 in [7] was greater than 50 mg/kg; in experiment [8] (Mus musculus, read-out: ED50) it was 1.1 mg/kg; in experiment [9] (Mus musculus, read-out: ED50), 1.3 mg/kg.

As to `CN(C)Cc1nnc2n1-c1ccc(Cl)cc1C(c1ccccc1)=NC2` [ADINAZOLAM], the ED50 in experiment [1] is 5.3 mg/kg; in [2], 0.9 mg/kg; in experiment [3], 5 mg/kg; in experiment [4] (Mus musculus, read-out: ED50), 0.7 mg/kg; in experiment [5], 1.6 mg/kg; in [6], 5.3 mg/kg. The ED50 stood at 0.11 mg/kg in experiment [8] (Mus musculus, read-out: ED50) and 0.13 mg/kg in [9] (Mus musculus, read-out: ED50).

`CN1C(=O)CN=C(c2ccccc2)c2cc(Cl)ccc21` [DIAZEPAM]: the ED50 in experiment [1] is greater than 50 mg/kg; in experiment [2] it was 0.1 mg/kg; in experiment [3] it was 0.2 mg/kg; in [4] (Mus musculus, read-out: ED50) it was 2.6 mg/kg; in experiment [5] it was 0.035 mg/kg; in experiment [6], greater than 50 mg/kg. Besides, the ED50 in experiment [7] was greater than 50 mg/kg; in experiment [8] (Mus musculus, read-out: ED50), 0.28 mg/kg; in experiment [9] (Mus musculus, read-out: ED50), 0.28 mg/kg.

Turning to `CN(C)CCCN1c2ccccc2CCc2ccccc21` [IMIPRAMINE], the 50% effective dose (ED50) in [1] was 1 mg/kg; in [3], greater than 50 mg/kg; in experiment [4] (Mus musculus, read-out: ED50), 21 mg/kg; in experiment [5], 18 mg/kg; in [6], 1 mg/kg; in [7], 4 mg/kg. The ED50 in experiment [8] (Mus musculus, read-out: ED50) came out at 7 mg/kg; in experiment [9] (Mus musculus, read-out: ED50), 7 mg/kg.

One may read the ED50 as the dose that gives a 50% effect, or the effect in half of the subjects.

(Values after ChEMBL document CHEMBL1121423, “2,4-Dihydro-6-phenyl-1H-s-triazolo[4,3-a][1,4]benzoidiazepin-1-ones with antianxiety and antidepressant activity” (1980).)
